From ChEMBL document CHEMBL1122207, “Antitumor agents. 2. Bisguanylhydrazones of anthracene-9,10-dicarboxaldehydes” (1982)

How the values were obtained:
Type in all cases: functional
Mus musculus [1] = assay: Percent increase in median life span of BDF1 mice with madison lung 109 leukemia administered intraperitoneally
Mus musculus [2] = organism: Mus musculus; assay: Cures is the number of survivors of the total treated mice (24) with P-388 leukemia, at 30 days.
In short: (§1)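 BDF1 or CDF1 mice given 10^6 ascitic P-388 leukemia cells ip, then treated ip on days 1, 5 and 9. Cures are survivors over total treated at 30 days.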

Mus musculus [3] = assay: Cures is the number of survivors of the total treated mice (6) with advanced L-1210 leukemia, at 30 days; treatment day +2 iv
In short: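 Advanced L-1210 leukemia, treated iv once on day +2 relative to tumor inoculation.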

Mus musculus [4] = assay: Percent tumor inhibition at non-lethal dose was determined in BDF1 mice with madison lung 109 leukemia; 1, 5, 9 days of sc treatment relative to tumor inoculation
Mus musculus [5] = assay: Percent increase in median life span of BDF1 mice with Colon 26 at dose 12.5 mg/kg administered intraperitoneally; 1, 5, 9 days of ip treatment relative to tumor inoculation; settings: BDF1, Colon 26, ip, 216 h, route intraperitoneal
Mus musculus [6] = assay: Percent increase in median life span of BDF1 mice with P-388 leukemia at dose 25 mg/kg administered intraperitoneally; 1, 5, 9 days of ip treatment relative to tumor inoculation; settings: BDF1, P388, ip, 216 h, route intraperitoneal
In short: (§2)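 BDF1 or CDF1 mice given 10^6 ascitic leukemia cells ip, then dosed ip on days 1, 5 and 9. Read-out is percent increase in life span versus untreated controls. Cures were scored as survivors/total at 30 days; when cures reached 50% or more, the run was extended until a specific ILS could be calculated. T/C ≥125% counted as significant.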

Mus musculus [7] = organism: Mus musculus; assay: Cures is the number of survivors of the total treated mice (5) with L-1210 leukemia, at 30 days.
Mus musculus [8] = organism: Mus musculus; assay: Cures is the number of survivors of the total treated mice (20) with B-16 melanoma, at 60 days.
In short: (§3)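 BDF1 mice were implanted ip with a homogenate from 0.05 g of B-16 melanoma and dosed ip on days 1-9. Cures are survivors over total at 60 days.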

Mus musculus [9] = organism: Mus musculus; assay: Cures is the number of survivors of the total treated mice (6) with P-388 leukemia, at 30 days.; in short: as §1
Mus musculus [10] = assay: Percent increase in median life span of BDF1 mice with L-1210 leukemia at dose 25 mg/kg administered intraperitoneally; 1, 5, 9 days of ip treatment relative to tumor inoculation; settings: BDF1, L1210, ip, 216 h, route intraperitoneal; in short: as §2
Mus musculus [11] = organism: Mus musculus; assay: Cures is the number of survivors of the total treated mice (26) with Colon 26, at 60 days.
Mus musculus [12] = organism: Mus musculus; assay: Cures is the number of survivors of the total treated mice (10) with advanced B-16 melanoma, at 30 days.
Mus musculus [13] = assay: Percent increase in median life span of BDF1 mice with advanced B-16 melanoma at dose 25 mg/kg administered intraperitoneally; 5, 9, 13 days of ip treatment relative to tumor inoculation; settings: B16, ip, 312 h, route intraperitoneal
Mus musculus [14] = assay: Percent increase in median life span of BDF1 mice with B-16 melanoma at dose 12 mg/kg administered intraperitoneally; Range 144-145%, 1-9 days of ip treatment relative to tumor inoculation; settings: BDF1, B16, ip, route intraperitoneal
In short: (§4)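 BDF1 mice were implanted ip with a homogenate from 0.05 g of B-16 melanoma. Ip dosing ran on days 1-9, starting 24 h after implant, in dose-response studies following NCI protocols. The read-out was percent increase in life span (ILS). T/C ≥125% was taken as significant.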

Mus musculus [15] = assay: Percent increase in median life span of BDF1 mice with advanced P-388 leukemia at dose 25 mg/kg administered intraperitoneally; 4, 8, 12 days of ip treatment relative to tumor inoculation; settings: P388, ip, 288 h, route intraperitoneal
Mus musculus [16] = assay: Percent increase in median life span of BDF1 mice with advanced L-1210 leukemia at dose 50 mg/kg administered intraperitoneally; treatment day +2 iv; settings: L1210
Mus musculus [17] = organism: Mus musculus; assay: Cures is the number of survivors of the total treated mice (6) with advanced L-1210 leukemia, at 30 days.
In short: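 Advanced L-1210 leukemia, with ip treatment on days 5, 9 and 13 relative to tumor inoculation.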

Mus musculus [18] = organism: Mus musculus; assay: Cures is the number of survivors of the total treated mice (8) with Colon 26, at 60 days.
Mus musculus [19] = assay: Percent increase in median life span of BDF1 mice with B-16 melanoma at dose 25 mg/kg administered intraperitoneally; 1-9 days of ip treatment relative to tumor inoculation; settings: BDF1, B16, ip, route intraperitoneal; in short: as §4
Mus musculus [20] = assay: Percent increase in median life span of BDF1 mice with advanced L-1210 leukemia at dose 200 mg/kg administered intraperitoneally; treatment day +2 iv; settings: L1210
Mus musculus [21] = assay: Percent increase in median life span of BDF1 mice with P-388 leukemia at dose 100 mg/kg administered intraperitoneally; 1, 5, 9 days of ip treatment relative to tumor inoculation; settings: BDF1, P388, ip, 216 h, route intraperitoneal; in short: as §2
Mus musculus [22] = organism: Mus musculus; assay: Cures is the number of survivors of the total treated mice (10) with B-16 melanoma, at 60 days.; in short: as §3
Mus musculus [23] = assay: Percent increase in median life span of BDF1 mice with Colon 26 at dose 25 mg/kg administered intraperitoneally; 1, 5, 9 days of ip treatment relative to tumor inoculation; settings: BDF1, Colon 26, ip, 216 h, route intraperitoneal
Mus musculus [24] = organism: Mus musculus; assay: Anticancer activity measured as the number of survivors of the total treated mice with P-388 leukemia at 30 days.; in short: as §1
Mus musculus [25] = organism: Mus musculus; assay: Number of survivors of the total treated mice with B-16 melanoma, at 60 days.; in short: as §3
Mus musculus [26] = assay: Percent increase in median life span of BDF1 mice with B-16 melanoma at dose 3.1 mg/kg administered intraperitoneally; settings: BDF1, B16, ip, route intraperitoneal; in short: as §4
Mus musculus [27] = assay: Percent increase in median life span of BDF1 mice with P-388 leukemia at dose 160 mg/kg administered intraperitoneally; settings: BDF1, P388, ip, route intraperitoneal
Mus musculus [28] = assay: Percent increase in median life span of BDF1 mice with P-388 leukemia at dose 225 mg/kg administered intraperitoneally; settings: BDF1, P388, ip, route intraperitoneal
Mus musculus [29] = assay: Percent increase in median life span of BDF1 mice with B-16 melanoma at dose 6.25 mg/kg administered intraperitoneally; 1-9 days of ip treatment relative to tumor inoculation; settings: BDF1, B16, ip, route intraperitoneal; in short: as §4
Mus musculus [30] = organism: Mus musculus; assay: Cures is the number of survivors of the total treated mice (12) with P-388 leukemia, at 30 days.; in short: as §1
Mus musculus [31] = assay: Percent increase in median life span of BDF1 mice with advanced B-16 melanoma at dose 6.2 mg/kg administered intraperitoneally; 5, 9, 13 days of ip treatment relative to tumor inoculation; settings: B16, ip, 312 h, route intraperitoneal
Mus musculus [32] = assay: Percent increase in median life span of BDF1 mice with L-1210 leukemia at dose 6.2 mg/kg administered intraperitoneally; 1, 5, 9 days of ip treatment relative to tumor inoculation; settings: BDF1, L1210, ip, 216 h, route intraperitoneal; in short: as §2
Mus musculus [33] = organism: Mus musculus; assay: Cures is the number of survivors of the total treated mice (10) with Colon 26, at 60 days.
Mus musculus [34] = assay: Percent increase in median life span of BDF1 mice with P-388 leukemia at dose 6.25 mg/kg administered intraperitoneally; range 125-145%; 1, 5, 9 days of ip treatment relative to tumor inoculation; settings: BDF1, P388, ip, 216 h, route intraperitoneal; in short: as §2
Mus musculus [35] = assay: Percent increase in median life span of BDF1 mice with B-16 melanoma at dose 6.25 mg/kg administered intraperitoneally; settings: BDF1, B16, ip, route intraperitoneal; in short: as §4
Mus musculus [36] = organism: Mus musculus; assay: Cures is the number of survivors of the total treated mice (10) with B-16 melanoma, at 60 days; in short: as §3
Mus musculus [37] = assay: Percent increase in median life span of BDF1 mice with P-388 leukemia at dose 3.1 mg/kg administered intraperitoneally; settings: BDF1, P388, ip, route intraperitoneal

## C/N=C(\N)N/N=C/c1c2ccccc2c(/C=N/N/C(N)=N/C)c2ccccc12
Mus musculus [1]
  ILS: 53%
Mus musculus [2]
  Cures: 6
Mus musculus [3]
  Cures: 0
Mus musculus [4]
  Inhibition: 89%
Mus musculus [5]
  ILS at 12.5 mg/kg: 129%
Mus musculus [6]
  ILS at 25 mg/kg: 157%
Mus musculus [7]
  Cures: 0
Mus musculus [8]
  Cures: 8
Mus musculus [9]
  Cures: 1
Mus musculus [10]
  ILS at 25 mg/kg: 62%
Mus musculus [11]
  Cures: 2
Mus musculus [12]
  Cures: 5
Mus musculus [13]
  ILS at 25 mg/kg: 62%
Mus musculus [14]
  ILS at 12 mg/kg: 145%
Mus musculus [15]
  ILS at 25 mg/kg: 108%
Mus musculus [16]
  ILS at 50 mg/kg: 50%

## CC1(C)CN=C(N/N=C/c2c3ccccc3c(/C=N/NC3=NCC(C)(C)CN3)c3ccccc23)NC1.Cl.Cl
Mus musculus [1]
  ILS: <25%
Mus musculus [17]
  Cures: 0
Mus musculus [18]
  Cures: 0
Mus musculus [4]
  Inhibition: 31%
Mus musculus [19]
  ILS at 25 mg/kg: 143%
Mus musculus [20]
  ILS at 200 mg/kg: 29%
Mus musculus [21]
  ILS at 100 mg/kg: 205%
Mus musculus [22]
  Cures: 4
Mus musculus [23]
  ILS at 25 mg/kg: 153%
Mus musculus [15]
  ILS at 25 mg/kg: 88%

## Cc1cc2c(/C=N/NC3=NCCN3)c3ccccc3c(/C=N/NC3=NCCN3)c2cc1C.Cl.Cl
Mus musculus [24]
  Cures: 0
Mus musculus [25]
  Cures: 0
Mus musculus [26]
  ILS at 3.1 mg/kg: 76%
Mus musculus [27]
  ILS at 160 mg/kg: 77%

## C(=N\NC1=NCCN1)/C1c2ccccc2C(/C=N/NC2=NCCN2)c2cc3ccccc3cc21 (stereo not given)
Mus musculus [28]
  ILS at 225 mg/kg: 105%

## Cc1ccc2c(/C=N/NC3=NCCN3)c3ccccc3c(/C=N/NC3=NCCN3)c2c1.Cl.Cl
Mus musculus [29]
  ILS at 6.25 mg/kg: 172%
Mus musculus [30]
  Cures: 1
Mus musculus [31]
  ILS at 6.2 mg/kg: 35%
Mus musculus [5]
  ILS at 12.5 mg/kg: ≥ 63%
Mus musculus [32]
  ILS at 6.2 mg/kg: 42%
Mus musculus [7]
  Cures: 0
Mus musculus [22]
  Cures: 4
Mus musculus [33]
  Cures: 0
Mus musculus [12]
  Cures: 3
Mus musculus [34]
  ILS at 6.25 mg/kg: 145%

## CCc1ccc2c(/C=N/NC3=NCCN3)c3ccccc3c(/C=N/NC3=NCCN3)c2c1.Cl.Cl
Mus musculus [24]
  Cures: 0
Mus musculus [35]
  ILS at 6.25 mg/kg: 97%
Mus musculus [36]
  Cures: 1
Mus musculus [37]
  ILS at 3.1 mg/kg: 64%
